Activity calls are given as the source filed them.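 The calls were made as follows, unless noted: active = viability at or under a set limit in both replicates, limit being median viability minus 3 SD (cut at about 48% in these data, passing the limit was not always enough); inconclusive = at or under the limit in just one replicate; inactive = at or above the limit in both replicates.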

Assay [1] in a line: Her2 expression decrease, cell viability multiplex – SKBR3 breast tumor cells, AlphaScreen, ATP viability, primary screen (AID 461;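 active = Her2 level under about 52% in both replicate screens, with viability over 70% of control, limit read from the data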;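 as to Her2 level: lower value means less Her2 protein in the cells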;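 as to viability: percent of carrier control wells set as 100% viability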). The settings on record: SKBR3 Her2 protein level, 18-24 h, measured here: SKBR3 viability, ATP luminescence, at 10 µM. (In Alpha technology, singlet oxygen from a donor bead excites a nearby acceptor bead.)
The target of assay [2] is Receptor tyrosine-protein kinase erbB-2 (Homo sapiens) (UniProt P04626). The description is as above. The conditions noted are these: 18-24 h, at 10 µM, stronger effect = lower value.
Assay [3] in a line: reduced viability of SK-BR-3 breast cancer cells – cell-based, 24 h, human, pilot screen (AID 572;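 active = viability at or below 10% of carrier control in both of two separate runs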;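 also: compound exposure lasted between 18 and 24 h rather than exactly 24 h; 100% = carrier-treated control wells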). The conditions noted are these: SK-BR-3 viability, CellTiter-Glo luminescence, at 10 µM, stronger effect = lower value. On the technique in general: Cellular ATP, detected with luciferase, serves as a proxy for viable cell number.
Assay [4] can be described thus: HUVEC growth inhibition – cell-based, human, primary screen (AID 575;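 active = viability at or below 30% in both replicate assays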;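 also: 100% = median of untreated cell wells with 0.1% DMSO on each plate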). The settings on record: HUVEC proliferation, CellTiter-Glo luminescence, 72 h; at 10 µM; stronger effect = lower value. In outline: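 material = primary HUVEC, no more than 12 passages | input = 1250 cells per well | controls = vehicle and MePR control wells | measured by = CTG luminescence | times = 72 h compound incubation | format = collagen-coated 384-well format | read-out = % viability vs DMSO wells | doses = single 10 µM dose, 0.1% DMSO, from 5x medium stock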

The nature of assay [5]: H69AR cell proliferation blockers – human, duplicate replicates, primary screen (AID 580).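 Also: 100% = mean luminescence of untreated wells and 0% = no signal.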 The conditions noted are these: H69AR lung tumor cells viability, ATP luminescence, 72 h; at 10 µM; stronger effect = lower value.
Assay [6] in a line: MRP1 drug-resistance reversers in H69AR cells – cell-based, doxorubicin co-treatment, pilot screen (AID 601;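 active = viability loss from added drug above about 55%, and viability with drug at most 40%, in both replicates, limit read from the data, passing the limit was not always enough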). The settings on record: CellTiter-Glo, 72 h, at 10 µM; for differential viability (reversal): stronger effect = higher value.
The nature of assay [7]: yeast transport mutant growth inhibition pilot in 384-well plates, post-Golgi transport modulator project (AID 636; in the data active = inhibition above about 31%). The conditions noted are these: absorbance 615 nm, about 18 h, stronger effect = higher value.
Assay [8] is described as follows: growth suppression of yeast trafficking mutant, preliminary HTS, modulators of trafficking downstream of Golgi apparatus project, 1536-format plate, OD 615 nm (AID 637; in the data active = inhibition above about 30%). The settings on record: yeast transport mutant growth, absorbance 615 nm, 18 h; stronger effect = higher value.
The mark [9] stands for this setting: H69AR cells + 2 uM doxorubicin, measured here: viability with 2 uM doxorubicin, stronger effect = lower value.
The mark [10] stands for this setting: H69AR cells, compound alone cytotoxicity.

Sequence of Receptor tyrosine-protein kinase erbB-2 (Homo sapiens) (P04626 whole entry, looked up): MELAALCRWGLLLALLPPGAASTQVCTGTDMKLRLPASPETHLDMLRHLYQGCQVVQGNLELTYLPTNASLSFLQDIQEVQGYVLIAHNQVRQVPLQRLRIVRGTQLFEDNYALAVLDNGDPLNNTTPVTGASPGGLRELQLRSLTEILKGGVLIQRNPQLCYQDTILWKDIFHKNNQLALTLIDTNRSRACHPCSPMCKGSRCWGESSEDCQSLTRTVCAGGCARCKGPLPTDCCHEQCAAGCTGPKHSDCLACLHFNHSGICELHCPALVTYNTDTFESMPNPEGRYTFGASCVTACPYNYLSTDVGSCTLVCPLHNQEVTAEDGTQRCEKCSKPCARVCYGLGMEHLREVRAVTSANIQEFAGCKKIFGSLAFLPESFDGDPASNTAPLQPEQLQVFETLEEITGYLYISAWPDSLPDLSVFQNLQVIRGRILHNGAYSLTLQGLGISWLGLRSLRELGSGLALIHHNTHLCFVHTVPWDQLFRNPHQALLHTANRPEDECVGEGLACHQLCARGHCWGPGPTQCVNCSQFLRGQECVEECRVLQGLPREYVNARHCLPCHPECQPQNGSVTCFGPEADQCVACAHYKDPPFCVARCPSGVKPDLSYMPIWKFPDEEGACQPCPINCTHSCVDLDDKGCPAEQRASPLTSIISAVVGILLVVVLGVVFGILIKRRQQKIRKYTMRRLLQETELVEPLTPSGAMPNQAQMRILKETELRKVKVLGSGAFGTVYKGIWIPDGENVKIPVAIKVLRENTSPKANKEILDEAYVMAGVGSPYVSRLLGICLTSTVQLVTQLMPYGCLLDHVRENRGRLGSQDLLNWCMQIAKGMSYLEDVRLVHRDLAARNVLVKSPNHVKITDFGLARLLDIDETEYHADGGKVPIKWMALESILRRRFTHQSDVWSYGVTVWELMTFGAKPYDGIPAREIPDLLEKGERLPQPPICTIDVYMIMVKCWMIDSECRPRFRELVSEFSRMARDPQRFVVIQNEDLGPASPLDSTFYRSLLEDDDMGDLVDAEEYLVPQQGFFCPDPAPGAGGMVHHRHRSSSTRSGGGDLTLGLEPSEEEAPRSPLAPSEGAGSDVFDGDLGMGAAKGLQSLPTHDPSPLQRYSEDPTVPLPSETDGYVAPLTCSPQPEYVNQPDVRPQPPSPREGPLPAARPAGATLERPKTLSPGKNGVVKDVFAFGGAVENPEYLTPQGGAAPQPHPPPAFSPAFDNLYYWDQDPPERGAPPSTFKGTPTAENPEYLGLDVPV

Turning to `c1ccc(CCn2nnnc2CN2CCN(C3CCCC3)CC2)cc1`, the viability (as a rule, a read-out of living cells in per cent, often relative to untreated cells) in assay [1] was 97.5%; in assay [3] it was 97.5% (inactive); in assay [4], 109% (inactive); in assay [5], 107% (inactive); in assay [6] (setting [9]) it was 87.5%; in assay [6] (setting [10]) it was 107%. Further, the Her2 level in assay [2] was 95% (inactive). Besides, the differential viability (reversal) in assay [6] (H69AR cells + 2 uM doxorubicin) was 19.1% (inactive). In addition, the inhibition (usually the relative decrease from the control value, in per cent) in assay [7] is 2.03% (inactive); in assay [8] it was -6.51% (inactive).

Consider `COc1ccc(CNC(=O)COC(=O)c2n[nH]c3ccccc23)cc1OC`, for which the viability in assay [1] was 88%; in assay [3] it was 88% (inactive); in assay [4], 89.7% (inactive); in assay [5], 92.6% (inactive); in assay [6] (setting [9]), 84.6%; in assay [6] (setting [10]), 92.6%. In addition, the Her2 level in assay [2] is 84.5% (inactive). For the same compound, the differential viability (reversal) in assay [6] (H69AR cells + 2 uM doxorubicin) was 8.04% (inactive). Besides, the inhibition in assay [7] was -7.47% (inactive); in assay [8], 2.38% (inactive).

`COc1ccc(-c2c(C(F)(F)F)oc3c(CN4CCN(C)CC4)c(O)ccc3c2=O)cc1`: the viability was 84.5% in assay [1]; 84.5% (inactive) in assay [3]; 87.9% (inactive) in assay [4]; 102% (inactive) in assay [5]; 103% in assay [6] (setting [9]); 102% in assay [6] (setting [10]). In addition, the Her2 level in assay [2] is 108% (inactive). The differential viability (reversal) in assay [6] (H69AR cells + 2 uM doxorubicin) was -1.1% (inactive). The inhibition in assay [7] was -2.67% (inactive); in assay [8], -6.03% (inactive).

For the compound `O=C(CSCCSCC(=O)c1ccco1)c1ccco1`, the viability was 83.5% in assay [1]; 83.5% (inactive) in assay [3]; 77.3% (inactive) in assay [4]; 101% (inactive) in assay [5]; 90% in assay [6] (setting [9]); 101% in assay [6] (setting [10]). Besides, in assay [2], the Her2 level is 96% (inactive). In addition, in assay [6] (H69AR cells + 2 uM doxorubicin), the differential viability (reversal) was 11.3% (inactive). Further, the inhibition in assay [7] was 0.13% (inactive); in assay [8] it was 8.85% (inactive).

Regarding `Cc1cc(/C=N/n2cnnc2)c(C)n1-c1ccc(Cl)cc1Cl`, the viability is 99.5% in assay [1]; 99.5% (inactive) in assay [3]; 92.3% (inactive) in assay [4]; 90.6% (inactive) in assay [5]; 80.5% in assay [6] (setting [9]); 90.6% in assay [6] (setting [10]). In addition, the Her2 level in assay [2] was 64.5% (inactive). Besides, the differential viability (reversal) in assay [6] (H69AR cells + 2 uM doxorubicin) was 10.1% (inactive). Further, the results for the inhibition in assay [7] and in assay [8] were -5.54% (inactive) and -6.17% (inactive), respectively.

Consider `C=CC(O)(C#CCN(CC)CC)c1ccccc1` (stereo not given), for which the viability is 96.5% in assay [1]; 96.5% (inactive) in assay [3]; 102% (inactive) in assay [4]; 99.9% (inactive) in assay [5]; 89.9% in assay [6] (setting [9]); 99.9% in assay [6] (setting [10]). In assay [2], the Her2 level was 89% (inactive). Besides, in assay [6] (H69AR cells + 2 uM doxorubicin), the differential viability (reversal) was 10.1% (inactive). Further, the inhibition is -2.03% (inactive) in assay [7] and -0.63% (inactive) in assay [8].

Consider `CCn1cc(C(=O)N=c2sc3ccccc3n2C)c(=O)c2ccc(C)nc21`, for which the viability is 92.5% in assay [1]; 92.5% (inactive) in assay [3]; 80.3% (inactive) in assay [4]; 95.7% (inactive) in assay [5]; 87.8% in assay [6] (setting [9]); 95.7% in assay [6] (setting [10]). Besides, the Her2 level in assay [2] is 84.5% (inactive). In addition, the differential viability (reversal) in assay [6] (H69AR cells + 2 uM doxorubicin) is 7.91% (inactive). Besides, the values for the inhibition in assay [7] and in assay [8] were 1.41% (inactive) and -2.83% (inactive), respectively.

Consider `c1cncc(-c2nnc(-c3ccco3)o2)c1`, for which the viability in assay [1] is 106%; in assay [3], 106% (inactive); in assay [4] it was 86.3% (inactive); in assay [5], 105% (inactive); in assay [6] (setting [9]), 89%; in assay [6] (setting [10]) it was 105%. Besides, in assay [2], the Her2 level is 114% (inactive). Besides, the differential viability (reversal) in assay [6] (H69AR cells + 2 uM doxorubicin) is 16% (inactive). Moreover, the inhibition in assay [7] was -4.93% (inactive); in assay [8], -7.58% (inactive).

In the case of `Cc1cc(C(=O)COC(=O)C2COc3ccccc3O2)c(C)n1CC1CCCO1` (stereo not given), the viability is 82% in assay [1]; 82% (inactive) in assay [3]; 99.4% (inactive) in assay [4]; 94% (inactive) in assay [5]; 93.6% in assay [6] (setting [9]); 94% in assay [6] (setting [10]). Further, the Her2 level in assay [2] is 100% (inactive). The differential viability (reversal) in assay [6] (H69AR cells + 2 uM doxorubicin) is 0.315% (inactive). Besides, the figures for the inhibition in assay [7] and in assay [8] were -0.38% (inactive) and -4.5% (inactive), respectively.

As for `COC(=O)Cn1c2c(c3cc(C)ccc31)CCCC2`, the viability in assay [1] is 83%; in assay [3], 83% (inactive); in assay [4], 103% (inactive); in assay [5] it was 102% (inactive); in assay [6] (setting [9]) it was 94.1%; in assay [6] (setting [10]), 102%. In assay [2], the Her2 level was 99% (inactive). Further, the differential viability (reversal) in assay [6] (H69AR cells + 2 uM doxorubicin) is 8.28% (inactive). Also, the values for the inhibition in assay [7] and in assay [8] were -4.74% (inactive) and 4.75% (inactive), respectively.

With `O=C(CN(Cc1ccc2c(c1)OCO2)C(=O)CNS(=O)(=O)c1ccccc1)NCc1ccco1`, the viability is 97% in assay [1]; 97% (inactive) in assay [3]; 107% (inactive) in assay [4]; 99.4% (inactive) in assay [5]; 97% in assay [6] (setting [9]); 99.4% in assay [6] (setting [10]). Moreover, in assay [2], the Her2 level is 86.5% (inactive). Besides, in assay [6] (H69AR cells + 2 uM doxorubicin), the differential viability (reversal) is 2.35% (inactive). Further, the inhibition in assay [7] was 0.41% (inactive); in assay [8], -1.31% (inactive).

As to `O=C(O)CCC(=O)c1c[nH]c2ccccc12`, the viability in assay [1] is 88%; in assay [3], 88% (inactive); in assay [4] it was 88.4% (inactive); in assay [5] it was 95.6% (inactive); in assay [6] (setting [9]), 101%; in assay [6] (setting [10]), 95.6%. Besides, the Her2 level in assay [2] is 114% (inactive). Moreover, the differential viability (reversal) in assay [6] (H69AR cells + 2 uM doxorubicin) was -5.4% (inactive). For the same compound, the figures for the inhibition in assay [7] and in assay [8] were 1.47% (inactive) and -4.76% (inactive), respectively.

With `Cc1cc(C)c(Cn2c(=O)n(CCCC(=O)NCc3ccco3)c(=O)c3ccccc32)c(C)c1`, the viability in assay [1] was 99%; in assay [3], 99% (inactive); in assay [4], 89.4% (inactive); in assay [5] it was 94.9% (inactive); in assay [6] (setting [9]), 83.5%; in assay [6] (setting [10]), 94.9%. Also, the Her2 level in assay [2] is 97.5% (inactive). Besides, the differential viability (reversal) in assay [6] (H69AR cells + 2 uM doxorubicin) is 11.4% (inactive). The inhibition in assay [7] was -1.45% (inactive); in assay [8], 9.18% (inactive).

As to `OCCN1CCN(CC(O)COc2ccc3ccccc3c2)CC1` (stereo not given), the viability is 88.5% in assay [1]; 88.5% (inactive) in assay [3]; 92.8% (inactive) in assay [4]; 102% (inactive) in assay [5]; 92.3% in assay [6] (setting [9]); 102% in assay [6] (setting [10]). Besides, the Her2 level in assay [2] is 82% (inactive). In addition, the differential viability (reversal) in assay [6] (H69AR cells + 2 uM doxorubicin) is 10% (inactive). Moreover, the inhibition in assay [7] was -4.8% (inactive); in assay [8], 5.25% (inactive).

On to `Cc1ccc(CCNC(=O)CC2Oc3ccc(C)cc3NC2=O)cc1` (stereo not given), for which the viability in assay [1] was 90%; in assay [3], 90% (inactive); in assay [4], 74.5% (inactive); in assay [5] it was 96% (inactive); in assay [6] (setting [9]), 92.6%; in assay [6] (setting [10]) it was 96%. Moreover, the Her2 level in assay [2] is 93.5% (inactive). Besides, the differential viability (reversal) in assay [6] (H69AR cells + 2 uM doxorubicin) is 3.38% (inactive). Moreover, the values for the inhibition in assay [7] and in assay [8] were 5.47% (inactive) and -2.46% (inactive), respectively.

On to `COc1ccc(CCNC(=O)CC2COc3ccccc3O2)cc1OC` (stereo not given), for which the viability is 102% in assay [1]; 102% (inactive) in assay [3]; 100% (inactive) in assay [4]; 85.4% (inactive) in assay [5]; 80.8% in assay [6] (setting [9]); 85.4% in assay [6] (setting [10]). In assay [2], the Her2 level was 93% (inactive). Moreover, in assay [6] (H69AR cells + 2 uM doxorubicin), the differential viability (reversal) is 4.62% (inactive). The figures for the inhibition in assay [7] and in assay [8] were -4.67% (inactive) and 8.36% (inactive), respectively.

The record behind these values is PubChem BioAssay.
